Source: ChEMBL document CHEMBL1154039, “Synthesis and biological evaluation of 1,2,4-trisubstituted imidazoles and 1,3,5-trisubstituted pyrazoles as inhibitors of transforming growth factor beta type 1 receptor (ALK5)” (Bioorg Med Chem Lett, 2009)
The source made the active and inactive calls. No cut-off for these calls is given here.

Tests used:
[1] = species: Homo sapiens; assay: (§1) Cytotoxicity against human embryo lung […] cells at 30 uM by MTT assay; type: functional
Procedure, shortened: (§2)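 HLF cells were seeded at about 3000 per well and grown 24 h before treatment. The number of viable cells at treatment (t = 0) was measured to correct for differences in starting cell number. At the read times, MTT tetrazolium salt and phenazine methosulfate were added directly to the medium for 2–3 h.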

[2] = as §1; type: functional; procedure, shortened: as §2
[3] = Selectivity for ALK5 over ALK7
Procedure, shortened: (§3)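 Purified C-terminally 6-His-tagged ALK4, ALK5 and ALK7, each run in a separate autophosphorylation assay. Each enzyme was preincubated with a range of compound concentrations for 30 min at 37 °C. Reactions were started with 10–8 mol/L ATP plus Smad3 and run 3 h at 30 °C. Phosphorylation was quantified as ATP consumed, using a luminescent ATP assay. Selectivity was obtained by comparing activity across the kinases.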

[4] = Selectivity for ALK5 over ALK4; procedure, shortened: as §3
[5] = target: T1, Activin receptor type-1B (Homo sapiens) (UniProt P36896); assay: Inhibition of ALK4 expressed in baculovirus/Sf9 cells assessed as inhibition of receptor autophosphorylation at 1 uM after 3 hrs
T1 sequence (whole entry): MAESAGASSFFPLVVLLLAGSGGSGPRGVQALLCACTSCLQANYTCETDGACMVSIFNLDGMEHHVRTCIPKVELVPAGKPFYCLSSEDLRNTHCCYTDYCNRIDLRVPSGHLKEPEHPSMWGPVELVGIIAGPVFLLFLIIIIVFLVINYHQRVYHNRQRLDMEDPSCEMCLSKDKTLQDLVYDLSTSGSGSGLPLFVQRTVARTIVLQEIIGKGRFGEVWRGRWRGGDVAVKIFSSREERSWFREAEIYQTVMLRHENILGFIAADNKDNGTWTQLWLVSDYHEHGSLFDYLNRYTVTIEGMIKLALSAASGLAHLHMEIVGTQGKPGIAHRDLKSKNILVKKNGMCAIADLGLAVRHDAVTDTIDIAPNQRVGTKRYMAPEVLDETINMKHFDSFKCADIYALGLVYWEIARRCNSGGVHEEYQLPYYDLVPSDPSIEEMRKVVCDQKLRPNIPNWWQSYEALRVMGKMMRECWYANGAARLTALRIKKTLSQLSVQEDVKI
Procedure, shortened: (§4)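 Kinase carried a C-terminal 6-His tag and was purified on a Ni2+ affinity column. The purified kinase was preincubated with compound for 30 min at 37 °C. The reaction was started with 10–8 mol/L ATP plus Smad3 substrate and run 3 h at 30 °C. Autophosphorylation was quantified from ATP consumed, using a luminescent ATP detection assay.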

[6] = target: T1, Activin receptor type-1B (Homo sapiens); assay: Inhibition of ALK4 expressed in baculovirus/Sf9 cells assessed as inhibition of receptor autophosphorylation at 0.1 uM after 3 hrs; procedure, shortened: as §4
[7] = target: T2, Activin receptor type-1C (Homo sapiens) (UniProt Q8NER5); assay: Inhibition of ALK7 expressed in baculovirus/Sf9 cells assessed as inhibition of receptor autophosphorylation at 1 uM after 3 hrs; procedure, shortened: as §4
T2 sequence (whole entry): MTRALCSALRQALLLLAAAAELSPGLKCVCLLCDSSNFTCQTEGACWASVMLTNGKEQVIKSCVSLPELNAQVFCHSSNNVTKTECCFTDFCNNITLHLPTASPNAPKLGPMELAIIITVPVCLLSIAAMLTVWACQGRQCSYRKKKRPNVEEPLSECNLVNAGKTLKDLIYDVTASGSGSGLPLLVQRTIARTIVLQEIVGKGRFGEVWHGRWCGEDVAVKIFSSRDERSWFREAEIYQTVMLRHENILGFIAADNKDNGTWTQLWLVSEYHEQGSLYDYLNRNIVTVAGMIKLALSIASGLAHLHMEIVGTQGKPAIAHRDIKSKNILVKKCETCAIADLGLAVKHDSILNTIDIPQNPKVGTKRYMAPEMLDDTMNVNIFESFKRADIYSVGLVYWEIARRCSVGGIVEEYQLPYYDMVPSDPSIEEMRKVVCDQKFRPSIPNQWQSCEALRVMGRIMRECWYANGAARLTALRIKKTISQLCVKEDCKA

[8] = target: T2, Activin receptor type-1C (Homo sapiens); assay: Inhibition of ALK7 expressed in baculovirus/Sf9 cells assessed as inhibition of receptor autophosphorylation at 0.1 uM after 3 hrs; procedure, shortened: as §4
[9] = Selectivity for ALK4 over ALK5; procedure, shortened: as §3
[10] = Selectivity for ALK4 over ALK7; procedure, shortened: as §3

inhibition [5] | inhibition [6] | inhibition [7] | inhibition [8] | Structure (SMILES) | Activity [1] | Activity [2] | other results
– | – | – | – | NC(=O)c1ccc(-c2cn(-c3ccc4c(c3)OCO4)c(-c3ccccc3F)n2)cc1 | inactive | – | –
– | – | – | – | COc1ccc(-c2cc(-c3ccc(C#N)cc3)nn2-c2ccccn2)cc1OC | inactive | – | –
– | – | – | – | Cc1cccc(-c2nc(C(C)(C)C)cn2-c2ccc(F)cc2)n1 | – | 59% | –
66.8% | 39.4% | 64% | 4.2% | Cc1cccc(-n2nc(-c3ccc(C(N)=O)cc3)cc2-c2ccc3c(c2)OCO3)n1 | – | 5.6% | Selectivity ratio [3]: 10; Selectivity ratio [4]: 10
70.4% | 32.1% | 65.8% | 5.3% | COc1ccc(-c2cc(-c3ccc(C(N)=O)cc3)nn2-c2ccccc2F)cc1OC | – | 19.4% | –
– | – | – | – | COc1ccccc1-n1nc(-c2ccc(C(N)=O)cc2)cc1-c1ccc(F)cc1 | inactive | – | –
73.7% | 65.6% | 54.8% | 24.5% | NC(=O)c1ccc(-c2cn(-c3ccc4c(c3)OCO4)c(-c3ccccn3)n2)cc1 | – | 21.6% | –
– | – | – | – | COc1ccc(-n2cc(-c3ccc(C#N)cc3)nc2-c2cccc(C)n2)cc1F | – | 57% | –
– | – | – | – | COc1ccc(-n2cc(-c3ccc(C(N)=O)cc3)nc2-c2cccc(C)n2)cc1F | – | 9.1% | –
– | – | – | – | NC(=O)c1ccc(-c2cc(-c3ccc4c(c3)OCO4)n(-c3ccccc3C(F)(F)F)n2)cc1 | inactive | – | –
– | – | – | – | OCc1ccc(-c2cc(-c3ccc4c(c3)OCO4)n(-c3ccccc3F)n2)cc1 | inactive | – | –
– | – | – | – | NC(=O)c1ccc(-c2cc(-c3ccc4c(c3)OCO4)n(-c3nccs3)n2)cc1 | inactive | – | –
34.5% | 25% | 35.1% | 16.2% | Cc1cccc(-c2nc(-c3ccc(C(N)=O)cc3)cn2-c2ccc(F)cc2)n1 | – | 19.1% | –
41.9% | 3.2% | 57.4% | 50.9% | NC(=O)c1ccc(-c2cc(-c3ccccc3F)n(-c3ccc4c(c3)OCO4)n2)cc1 | – | 0.52% | –
– | – | – | – | Cc1cccc(-c2nc(C(C)(C)C)cn2-c2ccc3c(c2)OCCO3)n1 | inactive | – | –
– | – | – | – | NC(=O)c1ccc(-c2cc(-c3ccc(F)cc3)n(-c3ccccn3)n2)cc1 | – | 23.7% | –
– | – | – | – | N#Cc1ccc(-c2cc(-c3ccccc3F)n(-c3ccc4c(c3)OCO4)n2)cc1 | – | 57.5% | –
– | – | – | – | Cc1cccc(-c2nc(-c3ccc(C#N)cc3)cn2-c2ccc3c(c2)OCCO3)n1 | – | 28% | –
93.7% | 73.8% | 56.5% | 34.8% | NC(=O)c1ccc(-c2cc(-c3ccc(O)c(O)c3)n(-c3ccccc3O)n2)cc1 | – | 48.9% | Selectivity ratio [9]: > 10; Selectivity ratio [10]: > 10
– | – | – | – | COc1ccc(-n2cc(C(C)(C)C)nc2-c2cccc(C)n2)cc1F | – | 22.1% | –
– | – | – | – | N#Cc1ccc(-c2cc(-c3ccc4c(c3)OCO4)n(-c3ccccc3F)n2)cc1 | inactive | – | –

inhibition [5] | inhibition [6] | inhibition [7] | inhibition [8] | Structure (SMILES) | Activity [1] | Activity [2] | other results
– | – | – | – | N#Cc1ccc(-c2cc(-c3ccc4c(c3)OCO4)n(-c3ccccn3)n2)cc1 | inactive | – | –
74.7% | 70% | 57.3% | 35.5% | NC(=O)c1ccc(-c2cc(-c3ccc4c(c3)OCO4)n(-c3ccccn3)n2)cc1 | – | 26.7% | –
– | – | – | – | COc1ccccc1-n1nc(-c2ccc(C(N)=O)cc2)cc1-c1ccc2c(c1)OCO2 | inactive | – | –
50.7% | 15.5% | 39.1% | 22.7% | NC(=O)c1ccc(-c2cc(-c3ccc4c(c3)OCO4)n(-c3ccccc3F)n2)cc1 | inactive | – | –
77.7% | 53.6% | 73.4% | 31.4% | Cc1cccc(-n2nc(-c3ccc(C#N)cc3)cc2-c2ccc3c(c2)OCO3)n1 | – | 15.4% | –
– | – | – | – | Cc1cccc(-c2nc(C(C)(C)C)cn2-c2ccc3c(c2)OCO3)n1 | – | 7.3% | –
29.8% | 15.6% | 41.3% | 4.5% | Cc1cccc(-c2nc(-c3ccc(C(N)=O)cc3)cn2-c2ccc3c(c2)OCO3)n1 | – | 14.9% | –
49.3% | 28.5% | 25% | 13.4% | Cc1cccc(-c2nc(-c3ccc(C(N)=O)cc3)cn2-c2ccc3c(c2)OCCO3)n1 | – | 0.7% | –
– | – | – | – | NC(=O)c1ccc(-c2nc(-c3ccccn3)c(-c3ccc4c(c3)OCO4)[nH]2)cc1 [SB-431542] | – | 55% | –
36.6% | 13.3% | 63.6% | 30.5% | N#Cc1ccc(-c2cn(-c3ccc4c(c3)OCO4)c(-c3ccccc3F)n2)cc1 | – | 12.3% | –
– | – | – | – | COc1ccc(-c2cc(-c3ccc(C(N)=O)cc3)nn2-c2ccccn2)cc1OC | – | 5.3% | –
– | – | – | – | NC(=O)c1ccc(-c2cc(-c3ccccn3)n(-c3ccc4c(c3)OCO4)n2)cc1 | inactive | – | –
– | – | – | – | NC(=O)c1ccc(-c2cc(-c3ccc(F)cc3)n(-c3ccccc3F)n2)cc1 | – | 19.54% | –
– | – | – | – | Cc1cccc(-c2nc(-c3ccc(C#N)cc3)cn2-c2ccc(F)cc2)n1 | – | 20.2% | –
76.9% | 45.5% | 44.6% | 33.9% | Cc1cccc(-c2nc(-c3ccc(C#N)cc3)cn2-c2ccc3c(c2)OCO3)n1 | – | 4% | –
– | – | – | – | O=C(O)c1ccc(-c2cc(-c3ccc4c(c3)OCO4)n(-c3ccccc3F)n2)cc1 | – | 5.4% | –
– | – | – | – | NC(=O)c1ccc(-c2cn(-c3ccc4c(c3)OCCO4)c(-c3ccccn3)n2)cc1 | – | 21% | –
– | – | – | – | COc1ccc(-c2cc(-c3ccc(C#N)cc3)nn2-c2ccccc2F)cc1OC | inactive | – | –
– | – | – | – | NC(=O)c1ccc(-c2cc(-c3ccc4c(c3)OCO4)n(-c3ccccc3)n2)cc1 | inactive | – | –
– | – | – | – | NC(=O)c1ccc(-c2cc(-c3ccc(F)cc3)n(-c3ccccc3O)n2)cc1 | inactive | – | –
